Measurements pooled from the literature.

Structure (SMILES) | tested on | assay | system | setting | measurement | value
Oc1c(Br)cc(Cl)c2cccnc12 | – | – | Sprague-Dawley rat, plasma | oral, 20 mg/kg | Vd/F | 39.9 L/kg
O=C(Nc1cncc(-c2nc3ccccc3o2)c1)c1cc([N+](=O)[O-])c(N2CCNCC2)cc1Cl | – | metabolic stability | CD-1 mouse, liver microsomes | 1 µM, 1 h, pH 7.4 | scaled CLint | 10 mL/min/kg
Fc1ccc(Nc2nc(-c3ccccn3)nc3ccccc23)cc1 | – | metabolic stability | mouse, liver microsomes | – | microsomal CLint | 138 µL/min/mg
O=C(Nc1cccc(-c2ncco2)c1)c1cc([N+](=O)[O-])c(F)cc1F | – | metabolic stability | CD-1 mouse, liver microsomes | 1 µM, 1 h, pH 7.4 | scaled CLint | 2200 mL/min/kg
NC(=O)c1cnc2[nH]ccc2c1N[C@@H]1[C@@H]2CC3C[C@H]1C[C@@](O)(C3)C2 | ATP-binding cassette sub-family C member 4 (ABCC4, Homo sapiens, UniProt O15439) | transporter uptake, inhibitor, radiometric | Sf9 | 100 µM, 5 min, pH 7, cell membranes | inhibition | < 50%
COc1ccc(CC(CC(=O)O)C(=O)O)cc1OC (stereo not drawn) | Huh7.5 | cell growth or viability, MTT | – | – | CC50 | > 5 mM
CCn1cnc2c(=O)[nH]c(N)nc21.NCCNCCN.[Pt+2] | CCRF-CEM | cell growth or viability, WST-1 | – | – | IC50 | > 100 µM
COC[C@@H](Cc1ccc(OC)c(OC)c1)[C@@H](COC)Cc1ccc(OC)c(OC)c1 | Huh7.5 | cell growth or viability, MTT | – | – | CC50 | 5 mM
CN1CCN(c2nc(-c3ccccn3)nc3ccccc23)CC1 | – | metabolic stability | mouse, liver microsomes | – | microsomal CLint | 19 µL/min/mg
